The record followed here is ChEMBL document CHEMBL4613248, “Twelfth-Position Deuteration of Nevirapine Reduces 12-Hydroxy-Nevirapine Formation and Nevirapine-Induced Hepatocyte Death” (J Med Chem, 2020).

Data set [1] in a line: Drug level in C57BL/6J mouse primary hepatocytes treated with 10 uM 2-D3NVP assessed as Cytochrome P450-mediated compound formation incubated for 24 hrs by uHPLC-MS analysis. The conditions noted are these: in the assay text read “12-D3NVP” for “2-D3NVP”. It is filed as ADME, cell-based. The method in brief: (§1)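 Fresh hepatocytes from male C57BL/6J mice (8–13 weeks), ≥85% viable on plating, adhered overnight, then given fresh medium with compound (final 0.1% DMSO vehicle) for 24 h in 12-well format. Culture medium deproteinized with acetonitrile (final 50%), dried, reconstituted in methanol; monooxygenated metabolites (2-, 3-, 12-OH) measured by uHPLC-MS/MS on Orbitrap. Four experimental replicates.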

Data set [2] has as its system Cytochrome P450. The data set is described as follows: Drug level in human primary hepatocytes treated with 10 uM NVP assessed as Cytochrome P450-mediated compound formation incubated for 24 hrs by uHPLC-MS analysis. The format is ADME, cell-based. The method in brief:
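Cryoplateable pooled human hepatocytes (10 mixed-sex donors per lot, three lots), ≥90% viable on plating, adhered overnight, then dosed in fresh InVitroGRO CP medium with antibiotics (vehicle 0.1% DMSO) for 24 h, 12-well format. Medium extracted by acetonitrile precipitation (final 50%), dried, reconstituted in methanol; 2-, 3- and 12-OH metabolites quantified by uHPLC-MS/MS on Orbitrap.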

A short description of data set [3]: Drug level in C57BL/6J mouse primary hepatocytes treated with 10 uM NVP assessed as Cytochrome P450-mediated compound formation incubated for 24 hrs by uHPLC-MS analysis. It is filed as ADME, cell-based. A digest of the protocol:
as §1

The nature of data set [4]: Plasma concentration in human. It is filed as ADME, cell-free.
For data set [5], the system named is Cytochrome P450. In words: Drug metabolism in human liver microsomes assessed as Cytochrome P450-mediated formation of 3-OHNVP formation at 5 to 400 uM in presence of NADPH regenerating reagents by uHPLC-MS/MS analysis. The format is ADME. The method in brief: (§2)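 Pooled human liver microsomes (2.5 mg/mL) with NADPH-regenerating system, substrate 5–400 μM, 30 min at 37 °C, 0.1% DMSO (0.2% at 400 μM); 2- and 3-OH metabolites by uHPLC-MS/MS Orbitrap; three replicates, mean ± SD.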
For orientation: Liver microsomes are vesicles of endoplasmic reticulum, rich in cytochrome P450 enzymes.

A short description of data set [6]: Drug metabolism in human primary hepatocytes assessed as O-GlucNVP metabolite formation at 10 uM incubated for 24 hrs by uHPLC-MS analysis. The format is ADME, cell-based, Hepatocyte. The method in brief: (§3)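 Cryoplateable pooled human hepatocytes (10 mixed-sex donors per pool, three lots), adhered overnight, then 10 μM substrate or vehicle (0.1% DMSO) for 24 or 48 h in InVitroGRO CP medium. Medium extracted with 50% acetonitrile, dried, reconstituted in methanol; uHPLC-Orbitrap MS/MS for monooxygenated metabolites, high-resolution MS for O-glucuronide.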

The test system of a further data set is Hepatocyte. In words: Toxicity in C57BL/6J mouse primary hepatocytes assessed as reduction in cell viability by measuring EtBr-positive cell nuclei level at 400 uM incubated for 8 hrs by EtBr/AcrO staining based assay (reference value: 19%). The method in brief:
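Fresh male C57BL/6J mouse hepatocytes on collagen-coated coverslips, 400 μM compound or vehicle (0.2% DMSO) for 8 h; 10 μM staurosporine as positive control. Ethidium bromide/acridine orange costaining, imaging, percentage of EtBr-positive nuclei scored as dead cells; unpaired two-tailed t test.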

Data set [7] can be described thus: Drug metabolism in C57BL/6J mouse primary hepatocytes assessed as O-GlucNVP metabolite formation at 10 uM incubated for 24 hrs by uHPLC-MS analysis. The format is ADME, cell-based, Hepatocyte. The method in brief:
(§4)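 Fresh hepatocytes from male C57BL/6J mice (8–13 weeks), adhered overnight, then 10 μM substrate or vehicle (0.1% DMSO) for 24 h. Medium extracted with acetonitrile (50% final), dried, reconstituted in methanol; uHPLC-Orbitrap targeted SIM plus PRM (monooxygenated metabolites) or high-resolution ions (O-glucuronides, 459.1510/462.1700 ±5 ppm); four experimental replicates.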

Data set [8] in a line: Drug metabolism in C57BL/6J mouse primary hepatocytes assessed as Cytochrome P450-mediated formation of 2-OHNVP at 10 uM incubated for 24 hrs by uHPLC-MS analysis. The format is ADME, cell-based. The method in brief:
as §4

A short description of data set [9]: Drug metabolism in human assessed as formation of 12-OH-NVP. The format is ADME.
Data set [10] has as its system Cytochrome P450. In words: Drug metabolism in human liver microsomes assessed as Cytochrome P450-mediated formation of 12-OHNVP at 1 to 400 uM in presence of NADPH regenerating reagents by uHPLC-MS/MS analysis. It is filed as ADME. A digest of the protocol:
(§5)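 Pooled human liver microsomes (2.5 mg/mL) in potassium phosphate; substrate (1–400 μM) prewarmed 5 min at 37 °C with NADPH-regenerating system, started with microsomes, 30 min at 37 °C. 12-OH product quantified by uHPLC-MS/MS Orbitrap against 12-OHNVP standard curve made in microsomes without NADPH. Kcat/Km taken as slope of linear rate vs substrate fit at nonsaturating 0–50 μM.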

A short description of data set [11]: Drug metabolism in C57BL/6J mouse primary hepatocytes assessed as Cytochrome P450-mediated formation of 3-OHNVP at 10 uM incubated for 24 hrs by uHPLC-MS analysis. The format is ADME, cell-based. A digest of the protocol:
as §4

Data set [12] concerns Cytochrome P450. In words: Drug metabolism in human liver microsomes assessed as Cytochrome P450-mediated formation of 2-OHNVP formation at 5 to 400 uM in presence of NADPH regenerating reagents by uHPLC-MS/MS analysis. It is filed as ADME. The method in brief:
as §2

Data set [13] can be described thus: Drug metabolism in C57BL/6J mouse primary hepatocytes assessed as Cytochrome P450-mediated formation of 8-OHNVP at 10 uM incubated for 24 hrs by uHPLC-MS analysis. It is filed as ADME, cell-based. A digest of the protocol:
as §4

The test system of data set [14] is Cytochrome P450. In words: Drug metabolism in human primary hepatocytes assessed as Cytochrome P450-mediated formation of 3-OHNVP at 10 uM incubated for 24 to 48 hrs by uHPLC-MS analysis. The format is ADME, cell-based. A digest of the protocol:
as §3

Data set [15] can be described thus: Drug metabolism in C57BL/6J mouse primary hepatocytes assessed as 12-O-GlucD2NVP metabolite formation at 10 uM incubated for 24 hrs by uHPLC-MS analysis. The format is ADME, cell-based, Hepatocyte. A digest of the protocol: as §4
The subject of data set [16] is Cytochrome P450. The data set is described as follows: Drug metabolism in human primary hepatocytes assessed as Cytochrome P450-mediated formation of 2-OHNVP at 10 uM incubated for 24 to 48 hrs by uHPLC-MS analysis. It is filed as ADME, cell-based. The method in brief: as §3
The nature of data set [17]: Drug metabolism in C57BL/6J mouse primary hepatocytes assessed as Cytochrome P450-mediated formation of 12-OHNVP at 10 uM incubated for 24 hrs by uHPLC-MS analysis. The format is ADME, cell-based. A digest of the protocol: as §4
Data set [18] has as its system Cytochrome P450. The data set is described as follows: Drug metabolism in human liver microsomes assessed as Cytochrome P450-mediated formation of 12-OHNVP by measuring Kcat/Km ratio in presence of NADPH regenerating reagents by uHPLC-MS/MS analysis. A digest of the protocol: as §5

Regarding `[2H]C([2H])([2H])c1cc(O)nc2c1NC(=O)c1cccnc1N2C1CC1`, the Drug uptake result in [1] was “Metabolite_Detected”.
Take `[2H]C([2H])(O)c1ccnc2c1NC(=O)c1cccnc1N2C1CC1`: the Drug uptake entry in [1] is “Metabolite_Detected”.
On to `Cc1cc(O)nc2c1NC(=O)c1cccnc1N2C1CC1`, for which the Drug uptake result (in the data set on Cytochrome P450 [2]; in data set [3]) was “Metabolite_Detected” throughout.
Regarding `[2H]C([2H])([2H])c1c(O)cnc2c1NC(=O)c1cccnc1N2C1CC1`, in [1], the Drug uptake result is “Metabolite_Detected”.
On to `O=C1Nc2c(CO)ccnc2N(C2CC2)c2ncccc21`, for which the Drug uptake result in data set [3] is reported as “Metabolite_Detected”.
In turn, `Cc1ccnc2c1NC(=O)c1cccnc1N2C1CC1` [NEVIRAPINE] had a concentration in data set [4] of 16 µM. The Drug metabolism entry with Cytochrome P450 [5] is “Metabolite_Detected”; in data set [6] it was “Metabolite_Detected”; in [7] it was “Metabolite_Detected”; in [8] it was “Metabolite_Detected”; in [9], 1.3 µM; in the data set with Cytochrome P450 [10], “Metabolite_Detected”. For the same molecule, the Drug metabolism entry in data set [11] is “Metabolite_Detected”; in the data set with Cytochrome P450 [12], “Metabolite_Detected”; in data set [13] it was “Metabolite_Notdetected”; with Cytochrome P450 [14], “Metabolite_Detected”; in [15], “Metabolite_Notdetected”; in the data set on Cytochrome P450 [16], “Metabolite_Detected”. Besides, in data set [17], the Drug metabolism result is recorded as “Metabolite_Detected”. Besides, the Activity in the data set with Hepatocyte worked out at 52.6%. In the data set on Cytochrome P450 [18], the Kcat/Km is 1.4 M⁻¹ s⁻¹.
As for `Cc1c(O)cnc2c1NC(=O)c1cccnc1N2C1CC1`, the Drug uptake result (with Cytochrome P450 [2]; in data set [3]) was “Metabolite_Detected” each time.
